Laboratory results from ChEMBL document CHEMBL3351316, “Scaffold hopping approach on the route to selective tankyrase inhibitors” (Eur J Med Chem, 2014).

Assays:
[1] = Lipophilicity, log D of the compound at pH 7.4; type: physicochemical; settings: buffer
[2] = biological target: Poly [ADP-ribose] polymerase 2 (Homo sapiens) (UniProt Q9UGN5); assay: Inhibition of human recombinant PARP2 incubated for 1 hr using histone substrate at 1 uM by luminescence based assay
Summary of the method: (§1)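 Recombinant PARP enzyme reactions were run in duplicate for 1 h at rt on histone-coated plates in Tris·HCl pH 8.0 buffer with NAD+, biotinylated NAD+ and activated DNA. Detection used streptavidin-HRP for 30 min at rt, then a chemiluminescent developer. % inhibition = 100 − % activity, scaled between the no-compound (100%) and no-enzyme (0%) signals.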

[3] = biological target: T1, Poly [ADP-ribose] polymerase tankyrase-1 (Homo sapiens, UniProt O95271); assay: Inhibition of GST-tagged human recombinant TNKS1 incubated for 1 hr using NAD+, biotinylated NAD+ and activated DNA by luminescence based assay
T1 sequence (O95271 whole entry): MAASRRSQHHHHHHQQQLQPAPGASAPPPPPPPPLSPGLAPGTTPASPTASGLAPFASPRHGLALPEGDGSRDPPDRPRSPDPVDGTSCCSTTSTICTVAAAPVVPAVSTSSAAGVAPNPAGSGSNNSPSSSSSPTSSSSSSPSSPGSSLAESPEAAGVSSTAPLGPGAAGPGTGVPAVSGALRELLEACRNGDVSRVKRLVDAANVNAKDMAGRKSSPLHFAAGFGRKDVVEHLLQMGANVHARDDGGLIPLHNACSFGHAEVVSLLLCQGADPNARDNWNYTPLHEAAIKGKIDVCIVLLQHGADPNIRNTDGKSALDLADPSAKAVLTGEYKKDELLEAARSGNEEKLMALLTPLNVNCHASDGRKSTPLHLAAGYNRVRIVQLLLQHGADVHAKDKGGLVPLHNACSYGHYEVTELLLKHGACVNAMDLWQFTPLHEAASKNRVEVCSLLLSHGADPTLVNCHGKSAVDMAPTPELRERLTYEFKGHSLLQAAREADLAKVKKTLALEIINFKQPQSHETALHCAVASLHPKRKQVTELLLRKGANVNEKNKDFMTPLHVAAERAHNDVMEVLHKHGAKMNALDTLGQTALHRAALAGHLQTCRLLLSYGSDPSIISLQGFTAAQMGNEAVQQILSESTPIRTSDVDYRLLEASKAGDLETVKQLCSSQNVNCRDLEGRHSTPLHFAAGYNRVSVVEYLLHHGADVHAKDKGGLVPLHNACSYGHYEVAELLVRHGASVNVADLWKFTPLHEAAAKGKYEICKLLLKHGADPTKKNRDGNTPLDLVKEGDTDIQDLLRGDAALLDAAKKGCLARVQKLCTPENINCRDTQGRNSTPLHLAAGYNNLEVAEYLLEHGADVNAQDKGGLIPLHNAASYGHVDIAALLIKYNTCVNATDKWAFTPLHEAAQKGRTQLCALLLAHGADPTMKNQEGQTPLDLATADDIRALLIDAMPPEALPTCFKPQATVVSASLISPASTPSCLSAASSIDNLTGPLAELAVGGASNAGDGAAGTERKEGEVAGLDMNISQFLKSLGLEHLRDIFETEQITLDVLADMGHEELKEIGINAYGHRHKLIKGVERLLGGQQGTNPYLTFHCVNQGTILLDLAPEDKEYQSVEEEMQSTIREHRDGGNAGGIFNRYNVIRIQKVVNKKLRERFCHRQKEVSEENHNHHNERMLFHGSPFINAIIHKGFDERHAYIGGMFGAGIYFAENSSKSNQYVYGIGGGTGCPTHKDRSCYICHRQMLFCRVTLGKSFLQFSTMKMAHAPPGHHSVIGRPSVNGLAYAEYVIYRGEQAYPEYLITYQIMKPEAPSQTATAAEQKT

[4] = biological target: Protein mono-ADP-ribosyltransferase PARP14 (Homo sapiens) (UniProt Q460N5); assay: Inhibition of human recombinant PARP14 at 100 uM incubated for 1 hr using NAD+, biotinylated NAD+ and activated DNA by luminescence based assay; summary of the method: as §1
[5] = biological target: Poly [ADP-ribose] polymerase 2 (Homo sapiens) (UniProt Q9UGN5); assay: Inhibition of human recombinant PARP2 incubated for 1 hr using histone substrate at 10 uM by luminescence based assay; summary of the method: as §1
[6] = biological target: Tankyrase 1/2 (Homo sapiens) (UniProt Q9H2K2+O95271); assay: Inhibition of tankyrase in human DLD1 cells assessed as reduction in Wnt activity at 10 uM after 24 hrs by TCF-luciferase reporter gene assay; type: cell-based; settings: DLD-1
Summary of the method: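 DLD-1 cells were transduced with a TOP-TCF firefly luciferase lentivirus plus a renilla luciferase lentivirus (1:20), with renilla used to normalise for infection efficiency. Compound was tested at 10 μM for 24 h, with DMSO as the negative control. Cells were then lysed for dual-luciferase read-out, and activity was taken as the TOP/RL ratio. Data are the average of at least three separate experiments ± SD.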

Poly [ADP-ribose] polymerase 2 (Homo sapiens), sequence (Q9UGN5 whole entry): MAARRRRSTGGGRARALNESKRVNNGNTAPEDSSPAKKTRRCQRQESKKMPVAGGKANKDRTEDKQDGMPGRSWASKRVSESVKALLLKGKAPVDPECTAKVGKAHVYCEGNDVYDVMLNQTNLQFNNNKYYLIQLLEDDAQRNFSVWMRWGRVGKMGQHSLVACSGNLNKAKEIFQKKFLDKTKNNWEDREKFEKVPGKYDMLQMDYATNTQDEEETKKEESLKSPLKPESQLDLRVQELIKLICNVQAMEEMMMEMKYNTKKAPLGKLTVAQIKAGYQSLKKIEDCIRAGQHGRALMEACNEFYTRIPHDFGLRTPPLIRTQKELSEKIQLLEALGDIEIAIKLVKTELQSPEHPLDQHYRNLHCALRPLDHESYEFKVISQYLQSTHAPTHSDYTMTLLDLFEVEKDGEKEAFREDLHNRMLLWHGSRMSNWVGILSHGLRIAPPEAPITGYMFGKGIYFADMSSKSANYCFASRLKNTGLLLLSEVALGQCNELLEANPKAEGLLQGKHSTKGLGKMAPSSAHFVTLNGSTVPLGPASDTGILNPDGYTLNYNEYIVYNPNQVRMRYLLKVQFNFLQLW
Tankyrase 1/2 (Homo sapiens), sequence (Q9H2K2 whole entry, looked up, one chain of several): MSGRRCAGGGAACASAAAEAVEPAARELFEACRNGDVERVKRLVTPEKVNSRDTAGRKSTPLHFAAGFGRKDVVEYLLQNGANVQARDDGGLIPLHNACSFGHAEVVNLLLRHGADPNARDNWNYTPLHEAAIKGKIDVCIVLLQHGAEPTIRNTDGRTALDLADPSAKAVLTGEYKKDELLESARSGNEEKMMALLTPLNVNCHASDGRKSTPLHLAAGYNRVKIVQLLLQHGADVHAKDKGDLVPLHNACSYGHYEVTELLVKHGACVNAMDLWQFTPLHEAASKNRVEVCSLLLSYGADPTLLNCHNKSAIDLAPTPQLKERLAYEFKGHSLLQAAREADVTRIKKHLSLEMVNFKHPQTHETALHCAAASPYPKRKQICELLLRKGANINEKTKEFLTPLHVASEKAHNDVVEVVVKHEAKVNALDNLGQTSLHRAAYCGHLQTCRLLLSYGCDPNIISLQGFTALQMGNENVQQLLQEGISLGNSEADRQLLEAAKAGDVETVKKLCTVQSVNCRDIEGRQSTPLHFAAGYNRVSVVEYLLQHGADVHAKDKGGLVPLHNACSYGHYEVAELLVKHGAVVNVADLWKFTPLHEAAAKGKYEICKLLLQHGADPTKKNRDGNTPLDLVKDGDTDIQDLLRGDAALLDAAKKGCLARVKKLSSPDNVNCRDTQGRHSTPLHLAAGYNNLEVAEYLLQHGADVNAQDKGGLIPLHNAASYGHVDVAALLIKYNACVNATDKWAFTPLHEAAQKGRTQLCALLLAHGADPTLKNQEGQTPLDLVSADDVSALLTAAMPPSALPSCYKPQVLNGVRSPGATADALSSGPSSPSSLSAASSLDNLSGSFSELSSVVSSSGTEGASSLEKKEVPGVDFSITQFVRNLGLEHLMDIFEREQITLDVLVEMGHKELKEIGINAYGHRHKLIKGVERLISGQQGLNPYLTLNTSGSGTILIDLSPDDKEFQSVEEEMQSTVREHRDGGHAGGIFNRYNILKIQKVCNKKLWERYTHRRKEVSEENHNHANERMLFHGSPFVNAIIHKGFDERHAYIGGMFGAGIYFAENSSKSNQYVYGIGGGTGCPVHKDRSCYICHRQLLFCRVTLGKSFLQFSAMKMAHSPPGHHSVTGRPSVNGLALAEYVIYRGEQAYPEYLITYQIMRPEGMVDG
Protein mono-ADP-ribosyltransferase PARP14 (Homo sapiens), sequence (Q460N5 whole entry): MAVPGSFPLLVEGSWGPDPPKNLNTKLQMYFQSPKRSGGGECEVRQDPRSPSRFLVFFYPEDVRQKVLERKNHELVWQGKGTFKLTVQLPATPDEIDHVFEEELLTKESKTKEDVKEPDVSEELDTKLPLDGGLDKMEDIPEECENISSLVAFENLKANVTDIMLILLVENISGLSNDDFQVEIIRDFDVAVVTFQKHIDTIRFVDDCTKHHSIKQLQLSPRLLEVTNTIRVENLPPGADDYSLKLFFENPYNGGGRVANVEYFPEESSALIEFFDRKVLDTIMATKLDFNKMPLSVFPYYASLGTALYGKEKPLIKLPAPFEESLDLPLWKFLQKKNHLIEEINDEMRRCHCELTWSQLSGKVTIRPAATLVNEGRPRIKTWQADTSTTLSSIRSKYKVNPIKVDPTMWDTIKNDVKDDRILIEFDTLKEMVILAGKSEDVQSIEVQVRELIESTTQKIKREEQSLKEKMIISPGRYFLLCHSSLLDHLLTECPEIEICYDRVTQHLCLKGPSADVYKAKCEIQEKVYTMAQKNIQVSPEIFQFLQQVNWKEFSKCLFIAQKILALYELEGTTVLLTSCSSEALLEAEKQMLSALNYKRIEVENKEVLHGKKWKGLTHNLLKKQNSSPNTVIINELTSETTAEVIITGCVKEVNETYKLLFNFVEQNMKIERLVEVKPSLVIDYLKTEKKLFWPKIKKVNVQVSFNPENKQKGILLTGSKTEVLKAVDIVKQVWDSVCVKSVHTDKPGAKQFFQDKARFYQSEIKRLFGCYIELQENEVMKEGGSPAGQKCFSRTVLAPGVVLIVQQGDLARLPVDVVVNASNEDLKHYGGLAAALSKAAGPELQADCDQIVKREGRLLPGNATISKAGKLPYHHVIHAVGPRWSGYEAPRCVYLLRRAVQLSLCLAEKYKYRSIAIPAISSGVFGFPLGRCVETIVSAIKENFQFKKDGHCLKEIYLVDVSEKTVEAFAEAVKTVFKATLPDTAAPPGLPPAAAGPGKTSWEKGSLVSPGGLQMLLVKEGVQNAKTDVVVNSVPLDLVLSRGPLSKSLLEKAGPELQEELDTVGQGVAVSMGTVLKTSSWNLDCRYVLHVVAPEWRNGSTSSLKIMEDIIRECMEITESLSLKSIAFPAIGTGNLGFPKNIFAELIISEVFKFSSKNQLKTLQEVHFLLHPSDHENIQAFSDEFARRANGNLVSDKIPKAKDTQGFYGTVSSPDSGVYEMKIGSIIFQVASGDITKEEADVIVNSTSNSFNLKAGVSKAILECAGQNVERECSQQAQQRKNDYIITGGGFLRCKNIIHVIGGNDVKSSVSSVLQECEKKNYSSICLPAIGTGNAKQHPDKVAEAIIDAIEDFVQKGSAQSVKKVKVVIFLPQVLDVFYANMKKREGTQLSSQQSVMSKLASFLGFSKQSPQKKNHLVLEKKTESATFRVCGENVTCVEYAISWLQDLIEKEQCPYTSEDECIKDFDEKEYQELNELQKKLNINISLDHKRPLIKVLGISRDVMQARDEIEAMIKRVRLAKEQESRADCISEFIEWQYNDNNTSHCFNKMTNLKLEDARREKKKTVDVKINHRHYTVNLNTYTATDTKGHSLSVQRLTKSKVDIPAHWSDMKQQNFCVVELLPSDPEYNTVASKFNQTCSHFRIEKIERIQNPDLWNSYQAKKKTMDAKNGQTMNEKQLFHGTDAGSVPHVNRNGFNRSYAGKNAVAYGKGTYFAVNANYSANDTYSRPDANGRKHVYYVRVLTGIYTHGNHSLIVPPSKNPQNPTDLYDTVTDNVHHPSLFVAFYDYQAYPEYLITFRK

Row | Compound | logD [1] | inhibition [2] [%] | IC50 [3] [nM] | inhibition [4] [%] | inhibition [5] [%] | inhibition [6] [%]
1 | O=c1[nH]c(-c2ccccc2)cc2c1sc1ccccc12 | 3.63 | 11 | 181 |  |  | 
2 | O=c1[nH]c2cc(O)ccc2c2c1sc1ccccc12 | 3.43 | 64 |  |  |  | 
3 | O=c1[nH]ccc2c1sc1ccccc12 | 3.62 | 34 |  |  |  | 
4 | O=c1[nH]c(-c2ccccc2)nc2c3c(sc12)CCCC3 | 4.11 | 11 |  |  |  | 
5 | O=c1[nH]c(C2CCCCC2)nc2c1sc1ccccc12 | 3.89 | 14 |  |  |  | 
6 | O=c1[nH]c2ccccc2c2ccsc12 | 2.65 | 91 |  |  |  | 
7 | O=c1[nH]c(-c2ccccc2)cc2ccsc12 | 2.53 | 26 |  |  |  | 
8 | COc1cccc(/C=C/C(=O)O)c1 |  |  |  | 17 |  | 
9 | Oc1nc(-c2ccc(C(F)(F)F)cc2)nc2c1CSCC2 |  |  |  |  | 100 | 
10 | O=c1[nH]c(-c2cccs2)nc2c1sc1ccccc12 | 3.52 | 9 |  |  |  | 
11 | COc1ccc2c(c1)[nH]c(=O)c1sc3ccc(OC)cc3c12 | 3.43 | 12 |  |  |  | 
12 | COc1ccc2c(c1)nc(O)c1sc3ccccc3c12 | 3.59 | 27 |  |  |  | 37
13 | O=c1[nH]c2ccccc2c2c1sc1ccccc12 | 3.75 | 14 | 90 |  |  | 
14 | Oc1cc(-c2ccccc2)c2ccccc2n1 | 3.03 | 3 |  |  |  | 
15 | O=c1[nH]c(-c2ccccc2)nc2c1sc1ccccc12 | 3.62 | 0 |  |  |  | 
16 | Cc1ccc(-c2nc3c(sc4ccccc43)c(=O)[nH]2)cc1 | 4.13 | 4 | 19.4 |  |  | 
17 | O=c1[nH]ccc2ccsc12 | 1.24 | 24 |  |  |  | 
18 | O=c1[nH]c2ccccc2c2c1sc1ccc(O)cc12 | 3.44 | 93 |  |  |  | 
19 | COc1ccc2sc3c(O)nc4ccccc4c3c2c1 | 3.59 | 17 |  |  |  | 21
